Experimental data taken from ChEMBL document CHEMBL1125175, “Synthesis and DNA-binding properties of polyamine analogues” (J Med Chem, 1991).

How the values were obtained:
Nucleic Acid [1] = assay: Ability to displace ethidium bromide from double stranded synthetic Poly (dA-dT); type: nucleic-acid assay
Procedure, shortened: (§1)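 Fluorescence displacement. Ethidium bromide 1.6 μM final in 2 mM HEPES, 10 μM EDTA, 9.4 mM NaCl, pH 7.0, then DNA added at 2 μM final (DNA phosphate): calf thymus DNA, poly(dA-dT)·poly(dA-dT) or poly(dG-dC)·poly(dG-dC). Excitation 546 nm, emission 598 nm. Analogue titrated in aliquots. IC50 is the concentration halving ethidium–DNA fluorescence. Trial-to-trial variability generally <5%.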

Calf thymus DNA = assay: Ability to displace ethidium bromide from calf thymus DNA; type: nucleic-acid assay, Bos taurus; procedure, shortened: as §1
HeLa [2] = assay: Ability to inhibit 50% growth of HeLa cells; type: functional, cell-based; conditions: Homo sapiens
Procedure, shortened: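 HeLa cells grown 2 days, then counted to set the baseline. Analogues added in complete medium for a further 2 days, then cells counted. Growth increase compared with untreated controls. IC50 is the concentration giving a 50% decrease in growth relative to controls.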

HeLa [3] = assay: Ability to cause aggregation of purified HeLa cell DNA; type: functional; conditions: Homo sapiens
Procedure, shortened: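 HeLa DNA labelled via 3-day culture with 4 μCi [³H]thymidine, then phenol/chloroform extracted. 1.5 μg DNA (~20000 cpm) plus analogue at various concentrations in buffer of 25 mM Tris, 4.5 mM KCl, 3 mM MgCl₂, pH 7.6. Incubated 10 min at 37 °C, then centrifuged 2.5 min and supernatant counted.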

Nucleic Acid [4] = assay: Ability to displace ethidium bromide from double stranded synthetic poly (dG-dC); type: nucleic-acid assay; procedure, shortened: as §1

Compound | IC50 (Nucleic Acid [1]) [µM] | IC50 (Calf thymus DNA) [µM] | IC50 (HeLa [2]) [µM] | IC50 (HeLa [3]) [µM] | IC50 (Nucleic Acid [4]) [µM]
CCNCCCNCCCCCCCCNCCCNCC | 3.9 | 15 | 200 | 150 | 19.5
CCCCNCCCNCCCCCCCCNCCCNCCCC | 4.2 | 20 | > 500 | 340 | 40
CCCNCCCNCCCCCCCCNCCCNCCC | 3.8 | 17 | > 500 | 220 | 25
NCCCNCCCCCCCCNCCCN | 3.8 | 4.9 | 50 | 35 | 7.8
NCCCCSCCCN |  | 1450 | 350 | > 15000 | 
c1ccc(CNCCCNCCCCCCCCNCCCNCc2ccccc2)cc1 | 4.2 | 13 | 15 | 300 | 32
CC(N)CCNCCCCCCCCNCCC(C)N (configuration not stated) | 4.2 | 7.5 |  |  | 12.5
CC(CCN)NCCCCCCCCNC(C)CCN (configuration not stated) | 3.6 | 7 | 100 | 180 | 12.6
NCCCNCC(F)(F)CN |  | > 10000 |  |  | 
NCCCNCCCC(F)(F)NCCCN |  | 140 |  | 2500 | 
c1ccc(CNCCCNCCCCCCCNCCCNCc2ccccc2)cc1 | 4.6 | 6 | 5 | 150 | 31
c1ccc(CNCCCNCCCCCCCCCCNCCCNCc2ccccc2)cc1 | 3.1 | 33 | 1 | 400 | 26
C=C(CNC)CNCCCCCCCCNCC(=C)CNC | 4.5 | 19.1 | 125 |  | 30
CNCC(C)CNCCCCCCCNCC(C)CNC (configuration not stated) | 4.5 | 12.8 | > 500 |  | 20
NCCCNCC(F)(F)CCN |  | 275 | 150 | 3100 | 
NCCCNCCCCCCCCCCNCCCN | 4.2 | 8 | 10 | 170 | 11
c1ccc(CNCCCNCCCCCCCCCNCCCNCc2ccccc2)cc1 | 2.9 | 31 | 10 | 200 | 24.5
c1ccc(CNCCCNCCCCCCNCCCNCc2ccccc2)cc1 | 10 | 5.5 | 60 | 85 | 25
NCCCNCCCC1CCC(CCCNCCCN)CC1 (configuration not stated) |  | 7.5 | 90 |  | 
NCCCNCCCc1ccc(CCCNCCCN)cc1 |  | 5 | 160 | 250 | 
NCC(O)CNCCCCCCCCNCC(O)CN (configuration not stated) | 4.3 | 5.2 |  | 200 | 27
c1ccc(CCCNCCCNCCCCCCCNCCCNCCCc2ccccc2)cc1 | 4.7 | 7.5 | 20 | 100 | 12
NCC(=O)CNCCCCCCCCNCC(=O)CN | 10.5 | 8.2 |  | 400 | 18
c1ccc(CNCCNCCCCCCCCCCNCCNCc2ccccc2)cc1 | 700 | 600 | 2 | > 8000 | 1600

Compound | IC50 (Nucleic Acid [1]) [µM] | IC50 (Calf thymus DNA) [µM] | IC50 (HeLa [2]) [µM] | IC50 (HeLa [3]) [µM] | IC50 (Nucleic Acid [4]) [µM]
c1ccc(CNCCCCNCCCCCCCCNCCCCNCc2ccccc2)cc1 | 3.4 | 12 | > 500 | 105 | 20
NCCCNC(F)(F)CCCN | 1000 | 875 |  | 7000 | 900
NCC(O)CNCCCCCCCNCC(O)CN (configuration not stated) | 4.5 | 4.9 |  | 110 | 23
c1ccc(CNCCCCNCCCCCCCNCCCCNCc2ccccc2)cc1 | 3.2 | 10 | > 500 | 95 | 20
NCCCNCCCCCCCCCNCCCN | 4.5 | 12 | 30 |  | 16
CNC(C)CCNCCCCCCCNCCC(C)NC (configuration not stated) | 5 | 6.5 |  | 100 | 15
c1ccc(CCNCCCNCCCCCCCNCCCNCCc2ccccc2)cc1 | 2.8 | 8 | 20 | 85 | 10.7
NCCCc1ccc(CCCN)cc1 |  | 400 | 400 | 3000 | 
NCCCNCCCCCCCNCCCN | 2.6 | 3.8 | 200 | 37 | 5.4
CCCNCCCNCCCCCCCNCCCNCCC | 3.8 | 10 | 300 | 250 | 20.5
c1ccc(CNCCNCCCCCCNCCNCc2ccccc2)cc1 |  | 800 | 75 | 2400 | 
CCNCCCNCCCCCCCNCCCNCC | 4 | 11 | 100 | 200 | 20
c1ccc(CNCCCNCCCCCNCCCNCc2ccccc2)cc1 | 4.5 | 12 | 80 |  | 22
c1ccc(CNCCCNCCCCNCCCNCc2ccccc2)cc1 | 4.9 | 10 | 10 | 40 | 17
CC(CN)CNCCCCCCCNCC(C)CN (configuration not stated) | 3 | 8 | > 500 |  | 10.5
CNCCCNCCCCCCCNCCCNC | 3.5 | 6 | 500 | 150 | 11
c1ccc(NCCCNCCCCCCCNCCCNc2ccccc2)cc1 |  | 80 |  |  | 
C/C=C(\CNC)CNCCCCCCCNC/C(=C/C)CNC | 5 | 12 | > 500 |  | 34.5
c1ccc(CNCCNCCCCCCCCNCCNCc2ccccc2)cc1 | 40 | 130 | 20 | 750 | 100
c1ccc(CNCCNCCCCCCCNCCNCc2ccccc2)cc1 | 170 | 600 | 60 | 600 | 316
CNC/C(=C\Cl)CNCCCCCCCNC/C(=C/Cl)CNC | 5 | 12 | 125 |  | 34.5
NCCCNCCCN [NORSPERMIDINE] | 140 | 220 | 100 | 3000 | 370
NCCCCN [PUTRESCINE] | 5100 | 4500 | 8000 | 12000 | 5200
